# Shown are actives, neighbours in structure and some others; about 1.3% of the full set was active somewhere.
# Rpn11 block – inhibitors of human proteasome Rpn11. O00487. human 26S proteasome, Ub4-pepOG fluorescence polarization; 20S core pre-blocked with epoxomicin. inhibition, % at 20 µM. 360,000 tested, 0.59% active;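 active means inhibition at 20 µM, scaled to each plate's controls, above about 33%, limit read from the data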
# Target sequence (O00487 whole entry, looked up): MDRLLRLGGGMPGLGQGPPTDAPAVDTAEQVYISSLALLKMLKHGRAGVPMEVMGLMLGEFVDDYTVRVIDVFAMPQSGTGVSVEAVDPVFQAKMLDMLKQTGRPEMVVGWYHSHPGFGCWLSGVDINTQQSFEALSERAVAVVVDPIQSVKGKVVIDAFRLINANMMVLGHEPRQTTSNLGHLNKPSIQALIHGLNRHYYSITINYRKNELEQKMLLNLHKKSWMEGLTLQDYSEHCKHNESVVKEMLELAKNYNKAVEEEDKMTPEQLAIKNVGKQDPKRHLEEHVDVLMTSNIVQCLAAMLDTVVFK
# XiGFP reactiv – reactivates the inactive X chromosome in mouse fibroblasts; activation, % at 7.58 µM; XiGFP mouse fibroblasts, % GFP-positive cells imaging, 3 d; cells co-treated with 5-aza-dC sensitizer; scaled so ellipticine positive control = 100%; 360,000 tested, 0.055% active;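 active means mean normalized replicate activation at least 10% and every replicate at or above 10%; inconclusive means only one of the two criteria met; inactive means mean below 10% and not all replicates reach 10%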
#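 material = 68-5-11 XiGFP fibroblast line | medium = DMEM plus 5-aza-dC sensitizer | schedule = 3 days compound exposure | benchmarks = positive control ellipticine, 6 µM final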
# aDG glyco up – alpha-DG glycosylation activation | 360,000 tested, 0.22% active | Pro5-aDG cells, alpha-DG glycosylation AlphaScreen (IIH6); 0% Pro5, 100% B10-LARGE cell signal | activation, % at 10 µM | AID 624168;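 active means activation of at least 8% versus controls, or a plate z-score of at least 8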;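 further: Pro5 are CHO cells carrying HIG-tagged alpha-DG that lacks glycosylation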
# CSN inh – blocks human CSN-mediated cullin deneddylation; AID 651999; 360,000 tested, 0.38% active; Purified CSN, SCF-Nedd8-OG deneddylation, fluorescence polarization; inhibition, % at 12.5 µM;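 active means pattern-corrected inhibition above about 35%, with an unprinted fluorescence ratio check between 0.5 and 1.5, limit read from the data, passing the limit was not always enough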
# Target sequence (Q92905 whole entry, looked up, one chain of several): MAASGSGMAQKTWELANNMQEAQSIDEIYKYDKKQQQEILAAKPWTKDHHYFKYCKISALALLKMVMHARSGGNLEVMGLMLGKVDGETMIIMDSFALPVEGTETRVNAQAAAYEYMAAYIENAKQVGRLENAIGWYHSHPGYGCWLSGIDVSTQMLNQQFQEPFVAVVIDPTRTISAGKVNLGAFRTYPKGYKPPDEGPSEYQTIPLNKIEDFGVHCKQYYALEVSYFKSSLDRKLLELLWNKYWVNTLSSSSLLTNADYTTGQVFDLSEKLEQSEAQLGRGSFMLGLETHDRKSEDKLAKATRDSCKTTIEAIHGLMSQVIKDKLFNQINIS
#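 Test system: Human Csn5 produced in HEK293T cells | Compound: 12.5 µM single point | Times: 90 min, room temperature | Signal: Fluorescence polarization readout | Read-out basis: % inhibition of substrate cleavage by Csn5 | Controls: no-enzyme wells high, enzyme-with-substrate wells low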
# TPT1 inhibitor – inhibitors of Candida albicans tRNA 2'-phosphotransferase TPT1 | recombinant caTPT1, FP RNA substrate dephosphorylation | inhibition, % at 5 µM | 300,000 tested, 0.81% active;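 active means inhibition above the mean of all tested compounds plus 3 SD, set per screening campaign, cut at about 24% in these data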
# HNF4A DNA FP – change in binding of human HNF4 alpha to DNA; activity change, % at 10 µM; AID 1224865; P41235; HNF4a-FITC DNA binding, fluorescence polarization, 1 h; 360,000 tested, 0.3% active; in the data active means activity change above about 30%, passing the limit was not always enough
# Numbers stand for hits; – = inactive; ? = inconclusive; · = no result shown.
SMILES,Rpn11 block,XiGFP reactiv,aDG glyco up,CSN inh,TPT1 inhibitor,HNF4A DNA FP
O=C(OCCNc1ccc(C(F)(F)F)cc1[N+](=O)[O-])c1cc2ccccc2oc1=O,·,–,–,95,–,–
c1ccc(CNc2c3c(nc4ncnn24)CCC3)cc1,–,–,–,–,–,62.8
O=c1oc(/C=C/c2ccco2)nc2sc3c(c12)CCC3,–,·,–,41.9,–,–
CCCCCCN1C=C/C(=C\C=C(C#N)C#N)c2ccccc21,–,–,–,–,–,–
CCOCCOC(=O)c1[nH]c2c(c1C)C(=O)CC(c1ccccc1)C2 (stereo unspecified),–,–,2.2,–,–,–
CO[C@H]1CN(C)C(=O)c2cc(NC(C)=O)ccc2OC[C@H](C)N(CCc2ccccc2)C[C@H]1C,·,–,·,·,·,·
O=C(Nc1cccnc1)c1cc2c(ccc3ccccc32)o1,62,·,–,–,–,–
O=C1C(=O)c2ccccc2C(O)=C1CCCCl,–,·,3.8,–,–,–
N#CCSc1nc2c(sc(=S)n2Cc2ccco2)c(=O)n1-c1ccc(F)cc1,–,·,–,–,–,58
Cc1[nH]c2ccccc2c1/C=N/Nc1ccc([N+](=O)[O-])cc1S(=O)(=O)Nc1ccc(Cl)cc1,·,·,–,44,–,94
O=C(O)CCCCC1CCSS1 (stereo unspecified),–,–,–,35,–,–
O=C1c2cccc3c([N+](=O)[O-])ccc(c23)C(=O)N1O,–,17,–,–,–,–
O=C(Nc1ccc2c(c1)OCCO2)c1oc2ccccc2c1NC(=O)C1CC1,–,–,–,–,–,–
C#CCN1C(=O)S/C(=C\c2cc3c(cc2OC)OCO3)C1=O,·,–,–,50,–,–
COc1cccc(C2CC(c3ccccc3)=NN2S(=O)(=O)c2ccc(C)cc2)c1OC (stereo unspecified),·,–,–,76,–,–
COc1ccc(CNC(=O)C[C@H]2CC[C@H](NC(=O)c3cccc(F)c3)[C@H](CO)O2)cc1,·,–,·,·,·,·
Cn1nc(C(C)(C)C)cc1C(=O)NCc1ccc(N2CCCC2=O)cc1,–,·,4.7,–,–,–
Cc1ccc(/C=C2/SC(=S)N(C3CCCCC3)C2=O)o1,102,–,–,–,–,34
C[C@@H]1CCCCO[C@H](CN(C)S(C)(=O)=O)[C@@H](C)CN([C@@H](C)CO)C(=O)c2cc(NS(=O)(=O)c3ccccc3)ccc2O1,·,–,·,·,·,·
O=C(O)COc1ccc(/C=C2\SC(=Nc3ccccc3)N(c3ccccc3)C2=O)cc1,–,–,–,–,–,–
O=C(Nc1ccc2c(c1)OCO2)N[C@@H]1C=C[C@@H](CC(=O)N2CCN(c3ccccc3)CC2)O[C@H]1CO,·,–,·,·,·,·
C[C@H](CO)N1C[C@H](C)[C@H](CN(C)CC2CC2)OCCCC[C@H](C)Oc2ccc(NS(=O)(=O)c3cn(C)cn3)cc2C1=O,·,–,·,·,·,·
C=CCN1CC(C(=O)N2CCC(Cc3ccc(Cl)cc3)(C(=O)OCC)CC2)CC1=O (stereo unspecified),–,–,–,–,–,36
Cc1noc(C)c1NC(=O)Nc1ccc2c(c1)CC(=O)N([C@@H](C)CO)C[C@@H](C)[C@H](CN(C)S(C)(=O)=O)O2,·,–,·,·,·,·
N#Cc1c(NC(=O)c2ccccc2Cl)n(Cc2ccccc2)c2nc3ccccc3nc12,55,–,–,74,–,73
SMILES,Rpn11 block,XiGFP reactiv,aDG glyco up,CSN inh,TPT1 inhibitor,HNF4A DNA FP
CCn1c(CNC(=O)COc2ccc(C(C)C)cc2)nnc1SCC(=O)NC1CCCCC1C (stereo unspecified),–,·,–,70.0,–,–
O=C(N/N=C/c1ccc(O)cc1O)c1ccncc1,–,–,–,–,–,–
O=C(Nc1ccc2c(c1)OCCO2)C1CCC1,–,·,–,–,–,68.4
COc1ccc(S(=O)(=O)Nc2ccc3c(c2)C(=O)N([C@@H](C)CO)C[C@H](C)[C@@H](CN(C)C(=O)c2ccncc2)OCCCC[C@@H](C)O3)cc1,·,–,·,·,·,·
Clc1nnc2ccc(-c3ccccc3)nn12,–,·,–,54,–,–
CCOc1ccc(-c2nn(-c3ccccc3)cc2/C=C2\SC(N)=NC2=O)cc1C,–,·,–,–,–,57
CC1(C)CC(=O)C=C(Nc2ccc(F)cc2)C1,–,·,–,–,–,–
CC(=O)N1[C@@H]2c3ccc(-c4ccncc4)c(=O)n3C[C@H]1[C@H](CO)[C@H]2C(=O)NC1Cc2ccccc2C1,·,–,·,·,·,·
Cc1ccc(-c2nn(-c3ccccc3)cc2/C=C2\SC(=S)N(CC(=O)O)C2=O)cc1,–,–,–,–,–,–
C[C@@H]1CN([C@H](C)CO)S(=O)(=O)c2ccc(Br)cc2O[C@@H]1CN(C)C(=O)CN(C)C,·,–,·,·,·,·
CCCCC(CC)Cn1c(N)c(C#N)c2nc3ccccc3nc21 (stereo unspecified),–,·,–,–,–,–
CO[C@H]1CN(C)C(=O)c2cc(NS(=O)(=O)c3ccccc3C)ccc2OC[C@@H](C)N(C)C[C@@H]1C,·,–,·,·,·,·
Cc1ccc(-c2cnc3c(c2)C(=O)N([C@@H](C)CO)C[C@@H](C)[C@@H](CN(C)C(=O)c2cccc(F)c2)O3)cc1,·,–,·,·,·,·
CSc1nc(-c2ccc(Cl)cc2)c(C#N)c(=O)n1C,–,–,–,–,–,–
COc1ccc(-c2cc(C(=O)OCC(=O)N3CCOCC3)c3ccccc3n2)cc1,–,–,–,–,·,–
Cc1ccccc1Cn1c(=N)n(CC(=O)c2ccc([N+](=O)[O-])cc2)c2ccccc21,·,–,–,–,–,43
C[C@H]1CN([C@@H](C)CO)C(=O)c2cc(NC(=O)CCN3CCOCC3)ccc2O[C@H]1CN(C)CC1CCCCC1,·,–,·,·,·,·
COc1ccc(Cn2c(-c3ccc(C)cc3)nc3c(c(=O)c4ccccc4n3C)c2=O)cc1,–,–,–,44,–,–
N#CC1=C(c2ccc(-c3ccccc3)cc2)COC1=O,40,–,–,–,–,–
Nc1nnc(CCC2CCCCC2)s1,–,·,–,–,–,–
O=C(O)c1ccc(/C=C2\SC(=S)N(Nc3ccccc3)C2=O)cc1,–,–,–,–,–,–
NC(=O)NC(=O)CC1S/C(=N/N=C2\CSC(=O)N2)NC1=O (stereo unspecified),–,–,–,–,–,–
C[C@@H]1CCCCO[C@H](CN(C)C(=O)c2ccccc2)[C@@H](C)CN([C@@H](C)CO)C(=O)c2cc(NC(=O)Nc3cccc4ccccc34)ccc2O1,·,–,·,·,·,·
COc1ccc2c3c(n(C)c2c1)[C@H](CO)N(C(=O)c1ccncc1)CC31CCN(C(C)=O)CC1,·,–,·,·,·,·
N#C/C(=C\c1ccc([N+](=O)[O-])o1)c1nc2ccccc2[nH]1,·,62,·,·,29,·
O=C1C(SCCO)=C(SCCO)C(=O)c2ccccc21,–,88.4,–,–,–,–
